# Only some compounds are listed: those with a hit (about 3.1% of all), similar ones and a draw of the others.
# KCNK3 inh: human KCNK3 channel inhibitors, primary screen, CHO cells, FluxOR thallium flux, B-score; Potassium channel subfamily K member 3 (Homo sapiens), O14649; FluxOR fluorescence; active compounds read low; B-score at 10 µM; 0.84% of 340,000 active; AID 602410, 2012;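 active = B-score under library mean minus 4 SD, starting fluorescence ratio at most library mean plus 5 SD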;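 note: more negative B-score means stronger inhibition of thallium flux through KCNK3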
# KCNQ1 inh: inhibitors of human KCNQ1 channel, primary screen, cell-based, thallium flux, high-throughput; AID 2642, 2010; 1.3% of 310,000 active; CHO-K1 KCNQ1, FluxOR thallium flux fluorescence; active compounds read high; B-score at 10 µM; Potassium voltage-gated channel subfamily KQT member 1 (Homo sapiens), P51787;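 active = compounds whose thallium flux B-score, printed positive for inhibition, exceeds three library SD while starting fluorescence stays within three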;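 note: channel opened by potassium depolarization with thallium stimulus after 20 min compound exposure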
# KCNK9 block: KCNK9 potassium channel inhibitors, primary screen, HEK293 cells, thallium flux; Potassium channel subfamily K member 9 (Homo sapiens), Q9NPC2; FluxOR thallium flux fluorescence; active compounds read low; B-score at 10 µM; 1.2% of 310,000 active; AID 488922, 2010;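 active = ratio B-score over 3 SD below the library mean, with starting fluorescence within 5 SD of its mean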;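 note: negative B-score means less thallium flux so channel inhibition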
# Target sequence (Q9NPC2 whole entry, looked up): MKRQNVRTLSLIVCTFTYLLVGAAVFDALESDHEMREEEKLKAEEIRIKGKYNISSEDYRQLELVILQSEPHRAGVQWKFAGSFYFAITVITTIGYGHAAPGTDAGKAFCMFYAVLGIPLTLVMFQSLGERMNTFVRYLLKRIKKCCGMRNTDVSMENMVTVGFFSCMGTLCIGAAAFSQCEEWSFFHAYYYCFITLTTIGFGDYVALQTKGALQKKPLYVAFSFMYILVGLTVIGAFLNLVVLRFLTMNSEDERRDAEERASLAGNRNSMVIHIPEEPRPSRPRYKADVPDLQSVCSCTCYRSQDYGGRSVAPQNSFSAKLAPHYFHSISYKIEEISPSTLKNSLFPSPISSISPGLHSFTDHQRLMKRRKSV
# KCNQ1 pot: potentiators or activators of KCNQ1 channel, primary screen, cell-based, thallium flux, high-throughput; B-score at 10 µM; 0.35% of 310,000 active; Potassium voltage-gated channel subfamily KQT member 1 (Homo sapiens), P51787; CHO-K1 KCNQ1, thallium flux FluxOR fluorescence; active compounds read high;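 active = fluorescence ratio B-score, a plate-corrected score, at least three library SD, with initial intensity B-score within 5 SD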
#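 Material: CHO-K1 cells stably expressing KCNQ1. Medium: assay buffer for compound exposure, DMSO matched across wells. Reagent: K+/Tl+ depolarizing stimulus. Compound dosing: single-concentration screen. Times: 37 °C overnight plating, 90-min dark dye load, 20-min compound pretreatment. Technique: FluxOR Tl+ flux fluorescence.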
# hERG protect: hERG rescue from dofetilide block, primary screen, cell-based, CHO-hERG, FluxOR thallium flux, dofetilide IC70. 0.51% of 310,000 active. activation (rescue from dofetilide block), less the hit threshold, % at 10 µM. AID 1511, 2009. dofetilide IC70 present. Voltage-gated inwardly rectifying potassium channel KCNH2 (Homo sapiens), Q12809;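 active = activation above the mean of controls blocked by dofetilide plus 5 SD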;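 note: thallium influx through hERG after potassium depolarization seen as dye fluorescence rise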
# Hits are given with their value; i = inactive; nt = no result given.
SMILES,KCNK3 inh,KCNQ1 inh,KCNK9 block,KCNQ1 pot,hERG protect
COc1ccc(-n2cc(-c3ccccc3)c3c(NN4CCOCC4)ncnc32)cc1,i,9,i,i,i
COc1ccc(N(CC(=O)NCCSCc2ccccc2Cl)S(C)(=O)=O)cc1Cl,i,i,i,i,i
CC(=O)N1CCc2cc(S(=O)(=O)CCC(=O)N3CCC(C)CC3)ccc21,i,i,i,i,i
Cc1ccc(C(C)C)c(OCC(=O)OCC(=O)NC2CC2)c1,i,nt,nt,nt,nt
CCC(NC(=O)CCC(=O)N1CCN(S(=O)(=O)c2ccc(C)cc2)CC1)c1ccc(C)cc1 (stereo unspecified),i,nt,nt,nt,nt
COc1ccc(Cl)cc1N(C(=O)c1ccco1)C(C(=O)NC1CCCC1)c1ccco1 (stereo unspecified),i,i,i,i,i
CCN(CC)c1ccc(/C=C(\C#N)c2ccccn2)cc1,-11,6,i,i,i
COc1ccc2nc(SCC(=O)NCc3ccccc3)[nH]c2c1,i,i,i,i,i
COc1cc(C(C[N+](=O)[O-])c2c(N)n(C)c(=O)n(C)c2=O)ccc1O (stereo unspecified),i,6,i,i,i
CCOc1cc(CNc2ccccc2)cc(Br)c1OCc1ccccc1F,i,i,-7.6,i,i
CCCCN1C(=O)/C(=C/C=C2\N(C)c3ccccc3C2(C)C)SC1=S,nt,11,i,i,i
Cc1cccc(Sc2nc(-c3ccccc3)ccc2C#N)c1,i,i,-6.59,i,i
O=S(=O)(c1ccccc1Cl)N1CCC(Cc2ccccc2)CC1,i,6,i,i,i
O=[N+]([O-])c1cc([N+](=O)[O-])c2c(=Nc3ccccc3)n(-c3ccccc3)n(O)c2c1,-9.9,6,i,i,i
CCOC(=O)c1c(NC(=O)COC(=O)c2cccnc2OCC)sc(C(=O)N(CC)CC)c1C,i,nt,nt,nt,nt
CC1CCc2c(sc3nc(C4CC4)nc(N4CCN(C(=O)c5ccco5)CC4)c23)C1 (stereo unspecified),i,6,i,i,i
CCOc1ccc(N(C)S(=O)(=O)c2ccc(-c3cc(C)no3)s2)cc1,i,i,i,i,i
O=C(N/N=C/c1ccccc1C(=O)O)c1ccccc1Br,i,i,i,i,4.9
O=C(N/C(=C/c1ccccc1)C(=O)N1CCCCC1)c1ccco1,i,i,i,i,i
CCCCN(CCCC)C(=S)NC(=O)c1ccccc1Cl,i,i,i,57,65
O=c1c2ccccc2[nH]c(=S)n1CCc1ccccc1,i,i,i,17,20
CC(C)Cc1csc(=S)[nH]1,i,nt,nt,nt,nt
O=C(NC(=S)NC(c1ccccc1)c1ccncc1)c1ccccc1 (stereo unspecified),i,i,i,i,i
CCc1ccc(Nc2nnc(SCC(=O)NC(=O)CN3CCCC3=O)s2)cc1,i,nt,nt,nt,nt
Cc1c(-c2ccccc2)oc2c(C(=O)N3CCN(c4ccc([N+](=O)[O-])cc4)CC3)cccc2c1=O,i,i,-7.1,i,i
SMILES,KCNK3 inh,KCNQ1 inh,KCNK9 block,KCNQ1 pot,hERG protect
COC(=O)c1ccc(C2C(C#N)=C(N)Oc3cc(O)ccc32)cc1 (stereo unspecified),i,i,i,i,61.5
O=C(Cc1ccccc1)NC1CCN(S(=O)(=O)c2ccc(C(=O)O)cc2)CC1,i,i,i,i,6.1
CCCc1ccc(-c2csc(NC(=O)C3=COCCO3)n2)cc1,i,nt,nt,nt,nt
COc1cc(/C=C/c2nc(N)nc(-c3ccccc3O)n2)cc(OC)c1OC,i,i,-7.7,i,i
COc1ccc(CNCCC(c2ccc(F)cc2)c2ccc(OC)cc2)cc1 (stereo unspecified),i,7,i,i,i
O=c1[nH]cc(N=Cc2cc([N+](=O)[O-])ccc2O)c(=O)[nH]1,nt,i,i,i,i
CC1CC2(CCCCC2)Nc2c1ccc1ccccc21 (stereo unspecified),i,i,i,i,i
CCN1C(=O)[C@H]2[C@@H](c3ccc(-c4ccc(F)cc4)c(OC)c3)N[C@@](CC(C)C)(C(=O)OC)[C@H]2C1=O,nt,i,-12,i,i
CC(=O)C1CCC2C3CCC4CC(=O)CCC4(C)C3C(C)(O)CC12C (stereo unspecified),i,nt,nt,nt,nt
COC(=O)c1cn(NC(=O)CCC2CCCC2)c(=O)c2ccccc12,i,i,i,i,5.8
COc1ccc2ccccc2c1C1CC(=O)N2CN(C)CSC2=C1C#N (stereo unspecified),i,6,i,i,i
CC(=O)NC12CC3CC(C1)CC(C(=O)N(C)CC(=O)Nc1ccc(F)c(F)c1F)(C3)C2,i,nt,nt,nt,nt
CC(C)(C)C(=O)NC(=S)NNC(=O)c1ccc(-c2ccccc2)cc1,i,i,i,66,6.3
COc1ccc(C(CNC(=O)C2CC(=O)N(Cc3ccccc3)C2)N2CCCC2)cc1 (stereo unspecified),i,nt,nt,nt,nt
O=C(Cn1c(=O)oc2ccccc21)Nc1ccc(Br)cc1,i,i,i,i,i
CCOc1cc(NC(=S)N2CCC(C(N)=O)CC2)c(C(=O)OC)cc1OCC,i,i,i,i,11
CCc1ccc(NC(=O)C(=O)NNC(=O)COc2cccc(OC)c2)cc1,i,i,i,28,7.2
O=C(c1ccc(Cl)c(S(=O)(=O)N2CCc3ccccc32)c1)N1CCN(c2ccccc2O)CC1,i,nt,nt,nt,nt
COc1cccc(C(=O)NNC(=O)c2ccccc2)c1,i,i,i,i,i
CCOC(=O)N1CCC(N2Cc3cccc(C(=O)NCc4ccc(C)cc4)c3C2=O)CC1,i,i,i,i,i
Cc1ccc(Cn2c(N3CCN(CCO)CC3)nc3c2c(=O)n(C)c(=O)n3C)cc1,i,i,i,i,i
CN(c1ccccc1)c1cc(Br)nc(Br)c1,i,i,i,i,i
COC(=O)c1ccc(NC(=O)Nc2ccc(F)cc2)cc1,i,6,i,i,i
CN1OC[C@@H]2CN(C(=O)CCc3ccccc3)[C@H](c3cccc(N4CCOCC4)c3)C[C@@H]21,i,nt,nt,nt,nt
Cc1ccc(C(C)C)c(OCC(=O)OCc2c(C)noc2C)c1,i,i,-7.37,i,i
CSC1=NSC2=NC(=O)/C(=C/c3coc4ccc(O)cc4c3=O)C(=N)N12,i,9,i,i,i
CCCN(CCC)CCNC(=O)C1(O)c2ccccc2NC(=O)N1c1cccc(OC)c1 (stereo unspecified),i,i,i,i,i
CCC1CCCCN1C(=S)NC(=O)c1cccs1 (stereo unspecified),i,i,i,8,5.3
Cc1ccc(-n2c(SCC(=O)N(C)C3CCS(=O)(=O)C3)nc3ccccc3c2=O)c(C)c1 (stereo unspecified),-9.18,nt,nt,nt,nt
